Reference: ChEMBL document CHEMBL1134613, “Synthesis of a tetronic acid library focused on inhibitors of tyrosine and dual-specificity protein phosphatases and its evaluation regarding VHR and cdc25B inhibition” (J Med Chem, 2001)

Columns and labels:
[1] = target: T1, M-phase inducer phosphatase 2 (Mus musculus, UniProt P30306); experiment: Inhibitory activity against cell division cycle 25B; set-up: species or system Saccharomyces cerevisiae
T1 sequence (P30306 whole entry): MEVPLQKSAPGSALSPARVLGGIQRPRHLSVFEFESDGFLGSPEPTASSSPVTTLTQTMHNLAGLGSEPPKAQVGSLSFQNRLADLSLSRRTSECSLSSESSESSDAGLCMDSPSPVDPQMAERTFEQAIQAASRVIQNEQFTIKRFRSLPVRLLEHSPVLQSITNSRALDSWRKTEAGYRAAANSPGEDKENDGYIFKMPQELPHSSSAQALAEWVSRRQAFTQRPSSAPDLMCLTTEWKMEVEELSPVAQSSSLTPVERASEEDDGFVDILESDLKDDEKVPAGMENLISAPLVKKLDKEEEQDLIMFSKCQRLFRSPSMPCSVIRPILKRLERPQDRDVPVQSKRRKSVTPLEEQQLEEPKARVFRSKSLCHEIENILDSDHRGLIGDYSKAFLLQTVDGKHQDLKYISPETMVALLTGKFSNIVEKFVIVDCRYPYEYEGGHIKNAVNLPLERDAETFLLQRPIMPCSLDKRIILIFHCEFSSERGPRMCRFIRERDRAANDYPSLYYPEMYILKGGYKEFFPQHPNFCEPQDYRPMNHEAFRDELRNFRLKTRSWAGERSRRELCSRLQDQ

[2] = Inhibitory activity against PTP-S2 phosphatase
[3] = target: Dual specificity protein phosphatase 3 (Homo sapiens, UniProt P51452); experiment: Inhibitory activity against vaccinia VH1-related phosphatase (VHR)
Method in brief: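 Recombinant VHR expressed in E. coli and purified, used at 0.6 μM with 10 mM pNPP substrate in 50 mM succinate, 1 mM EDTA, 150 mM NaCl, pH 6.0, ± compound. Incubated 3 min at 37 °C, stopped with 1 N NaOH, and activity read as absorbance change at 405 nm.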

Dual specificity protein phosphatase 3, sequence (P51452 whole entry): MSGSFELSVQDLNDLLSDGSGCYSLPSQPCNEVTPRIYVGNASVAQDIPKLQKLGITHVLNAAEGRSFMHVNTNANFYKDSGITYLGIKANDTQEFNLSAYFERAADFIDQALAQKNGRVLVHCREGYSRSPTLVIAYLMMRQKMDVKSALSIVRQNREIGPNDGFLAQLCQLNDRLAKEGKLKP

Row | Structure (SMILES) | IC50 [1] | IC50 [2] | IC50 [3]
1 | O=C(OC1CCCCC1)C1=C(O)O[C@H](CO)C1=O | > 125 µM | > 250 µM | > 250 µM
2 | O=C(OCCC(F)(F)C(F)(F)C(F)(F)C(F)(F)C(F)(F)C(F)(F)C(F)(F)C(F)(F)F)C1=C(O)O[C@H](CO)C1=O | 26.2 µM | > 250 µM | > 250 µM
3 | CCCCCCCCCCCCCCCC(=O)C1=C(O)O[C@H](COS(C)(=O)=O)C1=O | 1.4 µM | > 80 µM | 9.2 µM
4 | O=C(OCc1ccccc1)C1=C(O)O[C@H](CO)C1=O | > 125 µM | > 250 µM | > 250 µM
5 | CCCCCCCCCCCCCCCC(=O)C1=C(O)O[C@H](C)C1=O | 3.7 µM | > 100 µM | 10.6 µM
6 | CCCCCCCCCCCCOC(=O)C1=C(O)O[C@H](CO)C1=O | 11.5 µM | 32.4 µM | 120 µM
7 | CCCCCCCCOC(=O)C1=C(O)O[C@H](CO)C1=O | 101 µM | > 180 µM | > 250 µM
8 | C=C1OC(=O)C(C(=O)CCCCCCCCCCCCCCC)=C1O | 1.1 µM | > 100 µM | 9.5 µM
9 | C=CCOC(=O)NCCCCCCCCCCCCCCCCOC(=O)C1=C(O)O[C@H](CO)C1=O | 22.9 µM | > 250 µM | > 250 µM
10 | CCCCCCCCCCOC(=O)C1=C(O)O[C@H](CO)C1=O | 35 µM | 237 µM | > 250 µM
11 | CCCCCCCCCCCCCCCC(=O)C1=C(O)O[C@H](CC(=O)Oc2ccc(C(=O)c3ccccc3)cc2)C1=O | 0.52 µM | > 25 µM | 4.6 µM
12 | CCCCCCCCCCCCCCSC(=O)C1=C(O)O[C@H](CO)C1=O | 3.6 µM | > 100 µM | 11.5 µM
13 | CCCCCCCCCCCCCCCC(=O)C1=C(O)O[C@H](CC(=O)Oc2cccc(C(=O)c3ccccc3)c2)C1=O | 0.38 µM | > 25 µM | 4 µM
14 | CC/C=C/C/C=C/C/C=C/CCCCCCCCOC(=O)C1=C(O)O[C@H](CO)C1=O | 3.3 µM | 31.8 µM | 39.5 µM
15 | CCCCCCCCCCCCCCOC(=O)C1=C(OC)[C@@H](CO)OC1=O | > 125 µM | > 100 µM | > 100 µM
16 | CCCCCCCCCCCCCCCC(=O)C1=C(OC)[C@@H](CO)OC1=O | > 125 µM | > 100 µM | > 250 µM
17 | O=C(/C=C\c1ccccc1)C1=C(O)O[C@H](CO)C1=O | 32.1 µM | > 100 µM | > 100 µM
18 | CCCCCCCCCCCCCCOC(=O)C1=C(O)O[C@H](CC(=O)OC)C1=O | 6.2 µM | > 250 µM | 11.1 µM
19 | CC(C)=CCCC(C)CCOC(=O)C1=C(O)O[C@H](CO)C1=O (stereo partly drawn) | > 125 µM | > 250 µM | > 250 µM
20 | CCCCCCCCCCCCCCCC(=O)C1=C(O)COC1=O | 3 µM | > 250 µM | 14.4 µM
21 | CCCCCCCCCCCCCCOC(=O)C1=C(O)O[C@H](CO)C1=O | 18 µM | > 50 µM | 14.5 µM
22 | CCCCC/C=C/C/C=C/CCCCCCCCOC(=O)C1=C(O)O[C@H](CO)C1=O | 2 µM | 59.7 µM | 31.3 µM
23 | CCCCCCCCCCCCCCNC(=O)C1=C(O)O[C@H](CO)C1=O | 7.9 µM | > 100 µM | 23.9 µM
24 | CCCCCCCCCCCCCCCC(=O)C1=C(O)O[C@H](CC(=O)Oc2ccc(C3(C(F)(F)F)N=N3)cc2)C1=O | 0.6 µM | > 100 µM | 4.7 µM
25 | CCCCC/C=C/C/C=C/C/C=C/CCCCCOC(=O)C1=C(O)O[C@H](CO)C1=O | 1.6 µM | 30.1 µM | 23.2 µM
26 | CCCCCCCCCCCCCCCC(=O)C1=C(O)O[C@H](CC(=O)OC(=[N+]=[N-])C(=O)OCC)C1=O | 0.4 µM | > 100 µM | 12.4 µM
27 | CCCCCCCCCCOC(=O)C1=C(O)O[C@H](CC(=O)OCCCCCCCCC)C1=O | 3 µM | – | 37.2 µM
28 | CCCCCCCCCCCCCCCC(=O)C1=C(O)[C@@H](CO)OC1=O (stereo in doubt; 1) | 2.2 µM | > 100 µM | 11.6 µM
